Compounds with a hit are over-represented: about 3.1% of the library has one in this group of screens.
EWS-Fli inh – inhibitors of EWS/Fli oncoprotein transcriptional activity; A673 NR0B1-luciferase reporter, viability-normalised; inhibition, % at 12.6 µM; actives 0.67% (n = 350,000); AID 651661;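 active = mean inhibition of at least 50% after viability correction, with every replicate also passing that limit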;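 also: firefly luciferase signal divided by Alamar Blue viability fluorescence both relative to DMSO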
Env fusion inh – blocks HIV Env-driven cell-cell fusion | HeLa-JRFL Env/CEM21 cell fusion, luciferase | AID 651610 | actives 1.1% (n = 360,000) | inhibition, % at 12.3 µM;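 active = mean replicate inhibition score of at least 50 and every replicate individually at or above 50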;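 also: 0% = plate neutral controls and 100% = maraviroc near 300 nM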
PGC1a acetyl inh – PGC1a acetylation modulation, inhibitor mode; inhibition, % at 15.6 µM; U2OS PGC1a acetylation, AlphaScreen anti-acetyl-lysine; with virally co-expressed GCN5 acetyltransferase; actives 0.17% (n = 350,000);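 active = every replicate shows inhibition of at least 40%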;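 also: 0% = neutral control wells and 100% = positive control wells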
FN deposit inh – fibronectin deposition inhibition | actives 0.086% (n = 350,000) | AH1F fibroblasts, Alexa488-fibronectin deposition fluorescence, overnight | AID 743247 | inhibition, % at 12.6 µM;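 active = mean inhibition across replicates of 30% or more, regardless of how many single replicates reach that level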;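 also: positive control wells lacked labelled fibronectin entirely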
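Assay system: AH1F fibroblasts / Quantity: 10000 cells per well / Medium: DMEM plus 2% serum, read in PBS / Reagent: labelled fibronectin 24 nM / Dosing: single dose, pinned / Times: 1 h cell attachment, overnight exposure to compound and label / Signal: fluorescence, ex 485 nm, em 525 nm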
FGF22 binding – shifts melting point of recombinant human FGF22; activity (Tm shift, normalised), % at 9.99 µM; AID 651658; actives 1.5% (n = 340,000); recombinant FGF22 thermal shift, SYPRO orange fluorescence; percent of sucrose octasulfate shift, DMSO zero; Q9HCT0;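 active = mean Tm shift, scaled 0 neutral to 100 positive control, at about 1.3% or above, every replicate too, limit read from the data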
Target sequence (Q9HCT0 whole entry, looked up): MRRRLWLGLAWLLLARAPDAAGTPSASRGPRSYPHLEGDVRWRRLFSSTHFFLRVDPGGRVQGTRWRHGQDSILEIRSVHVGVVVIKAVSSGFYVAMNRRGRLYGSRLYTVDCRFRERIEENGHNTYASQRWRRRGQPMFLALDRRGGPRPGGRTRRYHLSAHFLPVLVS
PAX8 inh HTS – lowers PAX8-driven luciferase in RMG-I cells; AID 652154; RMG-I TPO-luciferase reporter, SteadyGlo, 24 h; inhibition, % at 12.6 µM; actives 1.2% (n = 360,000);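 active = mean replicate inhibition at least 60% with every replicate also reaching 60%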;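 also: luciferase light reporting Pax8 driven TPO promoter activity; plate controls were median of neutral control wells for no effect and mitoxantrone controls for full effect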
* marks the source's active call; other numbers are inactive results; i = inactive; ? = inconclusive; nt = no result given; [ ] = remark or other dose.

SMILES	EWS-Fli inh	Env fusion inh	PGC1a acetyl inh	FN deposit inh	FGF22 binding	PAX8 inh HTS
C[C@@H]1CN([C@@H](C)CO)C(=O)c2cccc(NS(=O)(=O)c3ccc(F)cc3)c2O[C@H]1CN(C)C(=O)Nc1ccc(C(F)(F)F)cc1	-20.6	21.9[16.7 µM]	-3.0	nt	0.2	nt
O=C(COC(=O)c1ccc([N+](=O)[O-])s1)NC(=O)NCc1ccccc1	0.1	30.0	1.6	-1.5	43.1*	7.7
Cc1noc(C)c1S(=O)(=O)Nc1ccc2c(c1)C(=O)N([C@@H](C)CO)C[C@H](C)[C@H](CN(C)C(=O)CCC(F)(F)F)OCCCC[C@@H](C)O2	10.6	-21.1[16.7 µM]	-9.1	nt	-0.8	-7.7
CCn1cc(S(=O)(=O)CC(=O)Nc2cc(C)on2)c2ccccc21	nt	-44.6	-12.6	18.3	nt	nt
CN(C)CC(CCC(CN(C)C)C(O)(c1ccccc1)c1ccccc1)C(O)(c1ccccc1)c1ccccc1 (stereo unspecified)	35.7	-45.3	nt	-1.9	-0.2	86.7*
C[C@H](CO)N1C[C@H](C)[C@H](CN(C)Cc2ccc(-c3ccccc3)cc2)Oc2ccc(NC(=O)NC3CCCCC3)cc2CC1=O	3.2	-42.8[16.7 µM]	-7.5	nt	0.2	16.2
CCOc1ccc(C(O)(CCC(C)C)C(CN2CCOCC2)c2ccccc2)cc1 (stereo unspecified)	18.9	72.2*	-35.7	-7.5	-0.2	-10.5
CC(=O)NC[C@H]1[C@@H](c2ccc(-c3ccccc3)cc2)[C@H](CO)N1C(=O)C1CCC1	-4.5	nt	0.2	nt	-0.5	13.1
Clc1ccc(-c2c[nH]c3ccccc23)nn1	-14.5	-3.7	9.6	3.3	43.1*	-0.2
CC(C)(CO)NS(=O)(=O)c1ccc2c(c1)C(=NO)c1cc(S(=O)(=O)NC(C)(C)CO)ccc1-2	-0.4	3.0	nt	14.3	42.9*	2.1
O=C(O)c1ccccc1NC(c1ccccc1)c1ccc2cccnc2c1O (stereo unspecified)	27.2	nt	36.8	23.3	-0.2	70.9*
CCCC(=O)N1CCN(c2ccc(NC(=O)c3ccc([N+](=O)[O-])o3)cc2Cl)CC1	71.3*	-284.9	26.8	5.4	0.4	103.7*
Cc1c(C(=O)OCCOC(C)C)[nH]c2c1C(=O)CC(c1ccco1)C2 (stereo unspecified)	nt	nt	-8.5	nt	nt	nt
Cc1ccc(S(=O)(=O)N(C)C[C@H]2Oc3c(NC(=O)C4CCOCC4)cccc3C(=O)N([C@H](C)CO)C[C@@H]2C)cc1	-0.4	-10.0[16.7 µM]	2.6	nt	0.0	-15.6
O=C(CCCN1C(=O)/C(=C/c2cccs2)SC1=S)NNC(=O)c1ccccc1O	nt	-12.1	8.4	5.9	nt	-3.6
COC(=O)C1=CN(c2ccc3c(c2)OCO3)C(N)=C(C#N)C1c1cccc(F)c1 (stereo unspecified)	56.1*	-14.3	nt	3.2	-0.1	-5.4
CCOc1ccc(CCNC(=O)CSc2nn(-c3ccc(C)c(Cl)c3)c(=S)s2)cc1OCC	19.1	nt	0.3	2.7	0.1	81.5*
Cc1ccccc1S(=O)(=O)NCC[C@H]1CC[C@@H](NC(=O)C2CCC2)[C@@H](CO)O1	7.8	-13.2[16.7 µM]	-8.1	nt	-0.1	0.4
COc1cc(C(=O)Nc2ccc3c(c2)CCN3C(C)=O)cc(OC)c1OC	66.9*	-74.2	nt	12.9	0.0	6.3
C[C@@H]1CN([C@@H](C)CO)C(=O)c2cc(NC(=O)Nc3ccc(C(F)(F)F)cc3)ccc2O[C@H]1CN(C)Cc1ccc(C(F)(F)F)cc1	-6.5	6.6[16.7 µM]	-2.9	nt	0.7	70.1*
CC(Sc1nnc2ccccn12)C(=O)NCc1ccc2c(c1)OCO2 (stereo unspecified)	-1.4	-13.0	2.9	2.0	0.2	-31.6
ClC(Cl)(Cl)c1nc2ccccc2n2nncc12	47.9	-304.6	nt	0.9	0.1	86.3*
CCN(CC)C(=O)c1ncn2c1C(=O)N[C@H](C)C2	-5.6	61.5*	nt	-1.8	-0.7	-5.6
CN1CCN(c2ccc(NC(=O)c3ccc([N+](=O)[O-])o3)cc2Cl)CC1	29.7	i	nt	8.2	-0.2	82.2*
CCOc1cc(CO)cc(Br)c1OCC(=O)O	nt	nt	-1.6	nt	nt	nt
SMILES	EWS-Fli inh	Env fusion inh	PGC1a acetyl inh	FN deposit inh	FGF22 binding	PAX8 inh HTS
CCOC(=O)c1c(NC(=O)CC2SC(N)=NC2=O)sc(C)c1C (stereo unspecified)	2.5	-1.6	nt	5.2	43.3*	-1.6
O=C(O)c1cccc([N+](=O)[O-])c1C(=O)Nc1nc2ccccc2s1	10.3	2.4	-9.9	-0.4	43.4*	4.6
CN(C)C(=O)c1cccc(-c2ccc3n(c2=O)C[C@@H]2[C@@H](CO)[C@H](C(=O)NCC(F)(F)F)[C@H]3N2C)c1	1.1	-7.5[16.7 µM]	nt	nt	0.0	nt
COCc1cn(CC[C@@H]2CC[C@H](NC(=O)c3ccc(F)cc3)[C@H](CO)O2)nn1	-1.1	-6.8[16.7 µM]	-0.8	6.8	0.2	-7.7
CCCC(=O)NC(c1ccco1)c1cc([N+](=O)[O-])c2cccnc2c1O (stereo unspecified)	19.6	-1.0	1.3	10.0	0.1	13.6
CCOC(=O)Cc1csc(SCC(=O)c2c(N)n(CC(C)C)c(=O)n(C)c2=O)n1	nt	43.9	12.8	nt	nt	nt
Cc1cc(C)c(S(=O)(=O)/N=C2\C=C(Nc3ccc(C(=O)O)cc3)C(=O)c3ccccc32)c(C)c1	-36.7	72.8*	12.6	2.2	-0.3	?
O=C(Nc1ccc(Cl)c(S(=O)(=O)N2CCOCC2)c1)c1n[nH]c(=O)c2ccccc12	4.7	nt	nt	-2.7	-0.2	-12.9
CSc1ccccc1NC(=O)c1ccc(CN2CCOCC2)cc1	-49.2	-5.7	-3.6	-21.6	0.3	-32.2
CCOc1ccc(/C=C2\SC(=S)N(CCCC(=O)NCCCN3CCOCC3)C2=O)cc1	81.4*	?	12.6	2.9	0.1	49.7
O=C(c1ccccc1F)N1CCOCC1	-12.3	-4.0	nt	-6.1	0.2	3.3
COc1cc2c(c(OC)c1OC)[C@@]1(c3ccccc3)CCCC[C@H]1[C@@H]2NC(=O)C(F)(F)F	-1.3	87.1*	nt	-11.4	-0.3	-15.7
CCC(C)(C)n1nnnc1C(c1ccc(C)cc1)N(Cc1ccco1)Cc1cccs1 (stereo unspecified)	nt	134.7*	-27.9	-11.2	nt	-3.8
CC(=O)NNC(=O)CCn1nnc2ccccc21	-4.3	11.4	nt	-0.8	43.9*	8.3
COc1ccc(-n2c(C)cc(C3=NNC(=NC4CC4)SC3)c2C)cc1	10.2	-13.4	-4.3	-17.4	-0.1	-52.2
Cc1ccc(C(=O)NCC(=O)Nc2ccc3c(c2)CCC3)cc1	-42.6	-12.1	1.1	-3.5	0.2	nt

Assay outcomes (PubChem BioAssay)
